The target of data set [1] is T1, ERRα (Homo sapiens, UniProt P11474).
T1 sequence (P11474 1-423): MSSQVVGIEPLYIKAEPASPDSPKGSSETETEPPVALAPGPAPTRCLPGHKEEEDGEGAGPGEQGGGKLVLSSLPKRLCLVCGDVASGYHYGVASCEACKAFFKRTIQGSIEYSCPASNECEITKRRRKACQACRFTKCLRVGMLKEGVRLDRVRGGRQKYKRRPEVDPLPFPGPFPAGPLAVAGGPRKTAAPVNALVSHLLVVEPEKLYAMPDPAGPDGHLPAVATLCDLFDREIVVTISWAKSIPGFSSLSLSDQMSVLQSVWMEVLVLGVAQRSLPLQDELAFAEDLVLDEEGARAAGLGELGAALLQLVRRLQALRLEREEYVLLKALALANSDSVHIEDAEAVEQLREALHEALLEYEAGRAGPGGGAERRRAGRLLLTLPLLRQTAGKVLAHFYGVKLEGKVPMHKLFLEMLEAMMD
The data set can be described thus: AAB-Luc cells stably expressing ERRα luciferase reporter. Format: cell-based. A digest of the protocol: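 HEK293T cells were stably transduced at MOI 7 with a lentiviral AAB-GFP-Luc reporter. AAB is the ERRα response element, and the vector carries GFP and luciferase markers. The ERRα luciferase reporter read-out was multiplexed with a cell-viability assay. Test compounds were screened in three independent experiments.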
Background: A reporter such as luciferase makes a cellular process visible.

The target of data set [2] is T2, ERRα-LBD (Homo sapiens, UniProt P11474).
T2 sequence (P11474 193-421 limits assumed): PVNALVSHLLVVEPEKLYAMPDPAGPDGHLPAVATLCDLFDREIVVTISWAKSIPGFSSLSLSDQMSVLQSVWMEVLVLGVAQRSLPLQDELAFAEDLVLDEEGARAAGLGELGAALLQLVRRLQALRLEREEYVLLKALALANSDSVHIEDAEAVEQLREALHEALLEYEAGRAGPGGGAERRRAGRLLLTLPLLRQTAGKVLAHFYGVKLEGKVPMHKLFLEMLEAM
The data set can be described thus: AlphaScreen assay, interaction of ERRα-LBD with PGC1α peptide. Type of data set: binding. A digest of the protocol:
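AlphaScreen used a hexahistidine detection kit with 200 nM His-tagged ERRα-LBD and 50 nM biotinylated PGC1α cofactor peptide, plus donor and acceptor beads. Buffer was 50 mM MOPS, 50 mM NaF, 0.05 mM CHAPS and 0.1 mg/mL BSA at pH 7.4. Test compound was added as a serial dilution series, and EC50 was derived from enhancement of the LBD–peptide interaction.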
A general note: Bead proximity is the source of the signal in Alpha formats.

In data set [3] the test system is ERα. The experiment in a line: Expression of other nuclear hormone receptors: ERα. The following applies: Figure S3. Type of data set: cell-based.
Data set [4] addresses T3, ERRα (Homo sapiens, UniProt P11474).
T3 sequence (P11474 193-421 limits assumed): T2 sequence (P11474 193-421 limits assumed)
T3 sequence (Q9UBK2 1-798 partner): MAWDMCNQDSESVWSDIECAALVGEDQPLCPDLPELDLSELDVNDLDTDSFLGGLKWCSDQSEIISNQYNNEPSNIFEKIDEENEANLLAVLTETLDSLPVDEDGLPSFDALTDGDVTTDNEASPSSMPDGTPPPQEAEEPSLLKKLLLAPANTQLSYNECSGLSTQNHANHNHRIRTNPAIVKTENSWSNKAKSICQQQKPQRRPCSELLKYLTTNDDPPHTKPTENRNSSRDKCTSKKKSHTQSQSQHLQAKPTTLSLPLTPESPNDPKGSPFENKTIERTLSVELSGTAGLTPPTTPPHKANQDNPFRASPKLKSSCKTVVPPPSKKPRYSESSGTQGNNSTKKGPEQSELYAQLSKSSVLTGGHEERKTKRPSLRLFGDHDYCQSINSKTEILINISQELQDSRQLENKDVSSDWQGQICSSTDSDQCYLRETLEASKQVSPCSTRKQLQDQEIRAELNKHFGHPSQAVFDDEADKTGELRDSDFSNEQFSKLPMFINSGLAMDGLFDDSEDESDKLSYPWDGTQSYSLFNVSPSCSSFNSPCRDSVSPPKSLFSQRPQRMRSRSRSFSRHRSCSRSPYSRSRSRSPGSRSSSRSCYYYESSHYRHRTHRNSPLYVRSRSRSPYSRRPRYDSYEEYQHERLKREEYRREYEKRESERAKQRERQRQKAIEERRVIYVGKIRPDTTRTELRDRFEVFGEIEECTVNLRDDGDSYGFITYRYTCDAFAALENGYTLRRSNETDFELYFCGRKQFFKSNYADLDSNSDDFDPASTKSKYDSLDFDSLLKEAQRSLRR
The data set can be described thus: Transient transfection mammalian two-hybrid reporter gene assay. The settings on record: 5.0 μM, 24 h incubation, heterologous cell-based reporter assay. A digest of the protocol:
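HEK293T cells were seeded at 10,000/well in DMEM with 10% FBS. After 18–24 h they were lipofected with GAL4-DBD-ERRα-LBD (0.5 ng), pcDNA-PGC-1α (0.5 ng), pFR reporter (25 ng) and pRL-TK Renilla control (3.0 ng). Test compound was added at 5.0 μM 6 h post-transfection for a further 24 h, and firefly/Renilla luciferase was read by dual-luciferase assay.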

Data set [5] has as its system ERRα. The data set can be described thus: Real-time PCR, transcriptional level of ERRα. The following applies: 5.0 μM, 24 h incubation. Type of data set: cell-based. A digest of the protocol: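 mRNA was quantified by real-time PCR with SYBR Premix Ex Taq under optimised conditions. Gene expression was normalised to Gapdh as the reference gene.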
For orientation: Real-time PCR tracks product formation cycle by cycle.

In data set [6] the test system is ERβ. The data set can be described thus: Expression of other nuclear hormone receptors: ERβ. Format: cell-based. The settings on record: Figure S3.
The nature of data set [7]: Pharmacokinetics in SD rats. Format: in vivo, rat. In short, it runs like this:
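Male Sprague–Dawley rats were dosed with test compound i.v. at 2.0 mg/kg or by oral gavage at 10 mg/kg. The formulation was 5% DMSO/95% hydroxypropyl-β-cyclodextrin (20% w/v) at 1 mg/mL. Orbital-sinus blood was drawn into heparin at 5, 15 and 30 min and at 1, 2, 4, 6, 8 and 24 h. Plasma was stored at −80 °C and quantified by LC/MS, and PK parameters were calculated.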

In data set [8] the test system is FFA-induced HepG2-IR cells. The data set can be described thus: Oil red O lipid accumulation, FFA-induced HepG2-IR cells. The settings on record: palmitic acid (FFA) HepG2-IR, 10.0 μM, 48 h. Type of data set: cell-based. A digest of the protocol: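 HepG2 steatosis models were induced two ways. Line 3 used DMEM with 10% FBS and 1% BSA plus palmitic (0.33 mM) and oleic (0.66 mM) acid, final 1.0 mM, for 24 h. Line 4 used high glucose and insulin. Cells received DMSO or 10.0 μM test compound for 48 h; Erra overexpression and shRNA knockdown served as controls. Cells were formaldehyde-fixed, stained with 0.5% oil red O in isopropanol for 30 min with hematoxylin counterstain, and lipid was quantified.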

Where [9] appears, read: male, Sprague-Dawley, rat, plasma, po, 10 mg/kg.

As usually defined, the EC50 is the concentration at which the effect is half-maximal. Broadly, the Cmax is the highest concentration seen after dosing. Broadly, the Tmax is the time from dosing to the highest level. By AUC(0-inf) is commonly meant the area under the concentration-time curve extrapolated to infinity. Low values mean low exposure, high ones high exposure. Take `COc1ccc2c(=O)n(C)c(-c3ccccc3)nc2c1` [Compound 7, 7-methoxy-3-methyl-2-phenyl quinazolin-4(3H)-one]: the EC50 in data set [1] amounted to 2700 nM; in data set [2] it was 86 nM. The “Expression of ERα” value in data set [3] is on record as “not obviously affected”. Besides, the ERRα-driven luciferase activity result in data set [4] is listed as “effectively improved the ERRα-driven luciferase activity”. Besides, the “Elevation of transcriptional level of ERRα” value in data set [5] is “approximately 2.5 fold”. In data set [6], the “Expression of ERβ” value is “not obviously affected”. The compound also returned a Maximum plasma concentration in data set [7] (SD rat, PO 10 mg/kg) of 2.0 ± 0.45 µM. Also, in data set [7] (SD rat, PO 10 mg/kg vs IV 2 mg/kg, printed on the IV line of Table S1), the “F (oral bioavailability)” value was found to be 9.0%. In data set [7] (setting [9]), this compound displayed a Cmax of 531 ± 120 ng/mL. Moreover, the time of peak concentration (Tmax) in data set [7] (setting [9]) is 15 min. For the same compound, the AUC(0-inf) in data set [7] (male, Sprague-Dawley, rat, plasma, po, 10 mg/kg, AUC(0-∞), SD rat, PO 10 mg/kg) amounted to 383 ± 110 ng·h/mL. The “Lipid accumulation (oil red O)” value in data set [8] is recorded as “significantly alleviated lipid accumulation”.

(Values after paper PMC9302452 (ACS Bio & Med Chem Au, 2022).)
